Assay results of several laboratories.
Each line is one published result; the experiments were not run side by side.
DYRK1A: Dual specificity tyrosine-phosphorylation-regulated kinase 1A (DYRK1A, Homo sapiens, UniProt Q13627)
PDGFRB: Platelet-derived growth factor receptor beta (PDGFRB, Homo sapiens, UniProt P09619)
NPY2R: Neuropeptide Y receptor type 2 (NPY2R, Homo sapiens, UniProt P49146)

CC1(C)Oc2ccc3ccc(=O)oc3c2C/C1=N/O — inhibition (DYRK1A; enzyme activity; inhibitor; ADP detection; 10 µM): 38.6%
Nc1ncnc2c1ncn2[C@@H]1O[C@H](COP(=O)(O)OP(=O)(O)O)[C@@H](O)[C@H]1O — Km (Inositol-tetrakisphosphate 1-kinase (Homo sapiens, UniProt Q13572); enzyme activity; substrate): 1.5 µM
C1=C/COCc2cc(ccc2OCCN2CCCC2)Nc2nccc(n2)-c2cccc(c2)COC/1 — remaining binding (PDGFRB; binding; 0.1 µM): 32%
CCCCC(=O)Nc1ccc(-c2ccc3ncn(CCC)c(=O)c3c2)cn1 — remaining binding (Serine/threonine-protein kinase 25 (STK25, Homo sapiens, UniProt O00506); binding; competition with immobilised ligand; 0.5 µM): 85%
Clc1ccc(-c2cn[nH]c2)s1 — inhibition (DYRK1A; enzyme activity; inhibitor; ADP detection; 10 µM): 52.5%
NC/C(=C\F)COc1cccc(Cn2c(=S)[nH]c(=O)c3[nH]cnc32)c1 — inhibition (NPY2R; ligand displacement; radioligand; 10 µM): < 50%
COc1ccc2oc(-c3ccc4nc(N)oc4c3)c/c(=N\c3ccccc3NC(=O)CCN)c2c1 — remaining binding (Dual specificity tyrosine-phosphorylation-regulated kinase 1B (DYRK1B, Homo sapiens, UniProt Q9Y463); binding; competition with immobilised ligand; 1 µM): 102%
C#Cc1cc(-c2cc(Nc3nc(N[C@@H](C)c4ccc(F)cn4)ncc3Cl)n[nH]2)ccc1C=O — inhibition (Dual specificity tyrosine-phosphorylation-regulated kinase 3 (DYRK3, Homo sapiens, UniProt O43781); enzyme activity; inhibitor; 0.2 µM): 4.84%
O=C1C2C3CC(C(Br)C3Br)C2C(=O)N1CC1CCCO1 (stereo not shown) — inhibition (DYRK1A; enzyme activity; inhibitor; ADP detection; 10 µM): 41.5%
CCN1/C(=C/C(C)=O)Sc2ccc(F)cc21 — inhibition (NPY2R; ligand displacement; radioligand; 10 µM): 0%
Brc1cc(Br)c2ccncc2c1Br — inhibition (DYRK1A; enzyme activity; inhibitor; ADP detection; 10 µM): 41.5%
N#Cc1ccc(NC(=O)Nc2ccccc2)cc1 — inhibition (PDGFRB; cell-free assay; competition with immobilised ligand; 25 µM): 67%
Cc1cc(O)c(-c2ccc([C@@H](C)CN(C)C)cc2)c2c1[nH]c(=O)c1sccc12 — inhibition (Ephrin type-B receptor 3 (EPHB3, Homo sapiens, UniProt P54753); cell-free assay; inhibitor; 0.1 µM): -4.48%
